Results from publication PMC2677731 (Molecular cell, 2009).
Entries after “also recorded” stand apart in the source; their conditions may differ.

Key:
[1] = system: human genome (ENCODE array); test: ChIP-chip, ENCODE tiled arrays; type: cell-based; settings: doxorubicin treatment
Procedure, shortened: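 ChIP DNA from human cells expressing wild-type or ΔPHD2 JADE1L, with or without doxorubicin, was amplified, labelled and hybridised to […] human ENCODE tiled arrays. Analysis followed the array maker's standard protocol. Significant binding peaks were counted by position on the gene body, or by distance from TSS/TES when outside coding regions.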

[2] = system: native wild type chromatin; test: HAT assay on wild type yeast native chromatin; type: biochemical; settings: chromatin 500 ng, fluorography
Procedure, shortened: (§1)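 For acetyltransferase reactions, wild-type or mutant JADE1 complexes were immunopurified from co-transfected cells. They were incubated with 500 ng of native chromatin purified from yeast cells. Assays otherwise followed an earlier published protocol.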

endogenous chromatin = test: In vivo association with endogenous chromatin; type: cell-based
Procedure, shortened: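 Tagged JADE1L or JADE1S complexes, wild-type or mutant, were immunopurified from co-transfected human cells. Co-purifying endogenous core histones and complex subunits were resolved by gel staining. Western blots with specific antibodies, including for H3K36me3, followed.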

native chromatin = test: Chromatin pull-down, yeast wild type native chromatin; type: binding; settings: H3-tail dependent, western blot
Procedure, shortened: (§2)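 Immunopurified JADE1L or JADE1S complexes from co-transfected cells, normalised by gel, were incubated with purified native chromatin. Chromatin came from yeast (wild type or set1, lacking H3K4me) or from human cells.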

set1 chromatin = test: HAT assay on set1; type: biochemical, yeast; settings: chromatin 500 ng, lacking H3K4me
Procedure, shortened: as §1

human native chromatin = test: Chromatin pull-down, human native chromatin; type: binding
Procedure, shortened: as §2

## COc1cccc2c1C(=O)c1c(O)c3c(c(O)c1C2=O)C[C@@](O)(C(=O)CO)C[C@@H]3O[C@H]1C[C@H](N)[C@H](O)[C@H](C)O1 [doxorubicin]
[1]
  JADE1L binding at menin gene: seems to be induced

B1: JADE1S: natural smaller 509 amino acid-protein produced by an abundant mRNA splice variant; dimeric complex with HBO1 (protein)
chain: MKRGRLPSSSEDSDDNGSLSTTWSQNSRSQHRRSSCSRHEDRKPSEVFRTDLITAMKLHDSYQLNPDEYYVLADPWRQEWEKGVQVPVSPGTIPQPVARVVSEEKSLMFIRPKKYIVSSGSEPPELGYVDIRTLADSVCRYDLNDMDAAWLELTNEEFKEMGMPELDEYTMERVLEEFEQRCYDNMNHAIETEEGLGIEYDEDVVCDVCQSPDGEDGNEMVFCDKCNICVHQACYGILKVPEGSWLCRTCALGVQPKCLLCPKKGGAMKPTRSGTKWVHVSCALWIPEVSIGSPEKMEPITKVSHIPSSRWALVCSLCNEKFGASIQCSVKNCRTAFHVTCAFDRGLEMKTILAENDEVKFKSYCPKHSSHRKPEESLGKGAAQENGAPECSPRNPLEPFASLEQNREEAHRVSVRKQKLQQLEDEFYTFVNLLDVARALRLPEEVVDFLYQYWKLKRKVNFNKPLITPKKDEEDNLAKREQDVLFRRLQLFTHLRQDLERVMIDTDTL
[2]
  HAT activity on wild type yeast chromatin: much less active than the JADE1L complex
Endogenous chromatin; immunopurified complexes, gel staining
  co-purification of core histones: a full set of core histones co-purified
Endogenous chromatin; western blot, relative to JADE1L
  level of H3K36me3-containing chromatin bound in vivo: much higher; also recorded: significantly more H3K36me3 signal
Native chromatin
  binding to yeast native chromatin: efficiently pulled down yeast chromatin
set1 chromatin
  HAT activity on set1 yeast chromatin: highly active; also recorded: equivalent acetyltransferase activity
Human native chromatin
  binding to H3K36me3-containing human chromatin in vitro: can bind H3K36me3-containing chromatin in vitro
